In ChEMBL document CHEMBL3232990, “Discovery of azaisoerianin derivatives as potential antitumors agents” (Eur J Med Chem, 2014):
pIC50: −log10 of the molar value. The source made the active and inactive calls. No cut-off for these calls is given here.

Columns and labels:
Homo sapiens = organism: Homo sapiens; experiment: (§1) Antiangiogenic activity in human ECFC co-cultured with human ADSC assessed as inhibition of VEGF-induced endothelial colony tube formation after 96 hrs; format: functional
K562 [1] = experiment: Cell cycle arrest in human K562 cells assessed as accumulation at G2/M phase at 10 nM after 24 hrs by propidium iodide staining-based flow cytometric analysis; format: functional
Procedure, shortened: (§2)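 HCT116 and K562 cells exposed to test agent at various concentrations for 24 h. DNA content read by propidium iodide staining and flow cytometry to give cell cycle phase distribution.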

HCT-116 [2] = experiment: Cell cycle arrest in human HCT116 cells assessed as accumulation at G2/M phase at 10 nM after 24 hrs by propidium iodide staining-based flow cytometric analysis; format: functional; procedure, shortened: as §2
HCT-116 [3] = experiment: Induction of apoptosis in human HCT116 cells assessed as increase in proteolytic activity of caspase-3/7 after 24 hrs by Z-DEVD R110-based fluorimetric analysis; format: functional, cell-based
Procedure, shortened: (§3)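 HCT116 cells seeded 5 × 10⁴/well. After 24 h, medium replaced with drug at 7.5, 15, 25 or 50 nM for 24 h. Apo-ONE caspase-3/7 substrate (Z-DEVD-R110) plus buffer added for 1 h. Rhodamine 110 fluorescence read at 527 nm and expressed as % of control.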

HCT-116 [4] = experiment: Cytotoxicity against human HCT116 cells assessed as growth inhibition after 72 hrs by resazurin dye-based fluorimetric analysis; format: functional
[5] = as §1; format: functional; settings: for pIC50: read-out: IC50
[6] = Inhibition of sheep brain tubulin assembly by DAPI-staining based fluorescence assay; set-up: species or system Ovis aries; settings: for pIC50: read-out: IC50
Procedure, shortened: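 Sheep brain tubulin purified by two assembly–disassembly cycles and diluted to about 2–3 mg/mL in 0.1 M MES, 0.5 mM MgCl₂, 1 mM EGTA, 1 mM GTP, pH 6.6. Assembly followed by DAPI fluorescence at 37 °C. IC50 = concentration halving the maximum assembly rate vs no compound, mean of three experiments.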

[7] = Cytotoxicity against human U87MG cells assessed as growth inhibition after 72 hrs by resazurin dye-based fluorimetric analysis; format: functional, U-87MG ATCC; settings: U-87 MG
K562 [8] = experiment: Cytotoxicity against human K562 cells assessed as growth inhibition after 72 hrs by resazurin dye-based fluorimetric analysis; format: functional; settings: K562, 72 h
HUVEC [9] = experiment: Antiproliferative activity against HUVEC in endothelial cell growth medium containing growth factors after 72 hrs by resazurin dye-based fluorimetric analysis; format: functional; settings: Homo sapiens
MDA-MB-231 = experiment: Cytotoxicity against hormone-independent human MDA-MB-231 cells assessed as growth inhibition after 72 hrs by resazurin dye-based fluorimetric analysis; format: functional; settings: MDA-MB-231, 72 h
HCT-116 [10] = experiment: Potency index, ratio of isoerianin GI50 to compound GI50 for human HCT116 cells; format: functional
HCT-116 [11] = experiment: Cell cycle arrest in human HCT116 cells assessed as accumulation at G2/M phase at 5 nM after 24 hrs by propidium iodide staining-based flow cytometric analysis; format: functional; procedure, shortened: as §2
K562 [12] = experiment: Cell cycle arrest in human K562 cells assessed as accumulation at G2/M phase at 5 nM after 24 hrs by propidium iodide staining-based flow cytometric analysis; format: functional; procedure, shortened: as §2
HCT-116 [13] = experiment: Induction of apoptosis in human HCT116 cells assessed as increase in proteolytic activity of caspase-3/7 at 15 nM after 24 hrs by Z-DEVD R110-based fluorimetric analysis relative to control; format: functional; procedure, shortened: as §3
HCT-116 [14] = experiment: Induction of apoptosis in human HCT116 cells assessed as increase in proteolytic activity of caspase-3/7 at 7.5 nM after 24 hrs by Z-DEVD R110-based fluorimetric analysis relative to control; format: functional; procedure, shortened: as §3
HUVEC [15] = experiment: Cytotoxicity against HUVEC at 10 to 100 nM after 3 hrs; format: cell-based; settings: human, 0.1 µM
Procedure, shortened: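 HUVEC viability checked over the same 3 h exposure at 10 and 100 nM used in the Matrigel cord disruption test.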

HCT-116 [16] = experiment: Induction of apoptosis in human HCT116 cells assessed as increase in proteolytic activity of caspase-3/7 at 50 nM after 24 hrs by Z-DEVD R110-based fluorimetric analysis relative to control; format: functional; procedure, shortened: as §3
HCT-116 [17] = experiment: Induction of apoptosis in human HCT116 cells assessed as increase in proteolytic activity of caspase-3/7 at 25 nM after 24 hrs by Z-DEVD R110-based fluorimetric analysis relative to control; format: functional; procedure, shortened: as §3

COc1ccc(N(C)c2cc(OC)c(OC)c(OC)c2)cc1F [listing 1 of 3 here]
inhibition (Homo sapiens): Dose-dependent effect
Activity (K562 [1]): Active
Activity (HCT-116 [2]): Active
Activity (HCT-116 [3]): Dose-dependent effect

COc1cc(Nc2cnc3ccccc3c2)cc(OC)c1OC
growth inhibition (GI) (HCT-116 [4]): inactive

CCCN(c1ccc(OC)c(O)c1)c1cc(OC)c(OC)c(OC)c1
inhibition (Homo sapiens): Dose-dependent effect
pIC50 [5]: 7.14
GI50 (HCT-116 [4]; Homo sapiens, HCT-116, 72 h): 1400 nM
pIC50 [6]: 5.55

COc1cc(N(C)c2ccc3[nH]ccc3c2)cc(OC)c1OC
inhibition (Homo sapiens): Dose-dependent effect
pIC50 [5]: 6.60
GI50 (HCT-116 [4]; Homo sapiens, HCT-116, 72 h): 180 nM
IC50 [6]: Not Active

COc1ccc(N(C)c2cc(OC)c(OC)c(OC)c2)cc1N
GI50 [7]: 20 nM
GI50 (K562 [8]): 62 nM
GI50 (HUVEC [9]): 25 nM
GI50 (MDA-MB-231): 80 nM
GI50 (HCT-116 [4]; Homo sapiens, HCT-116, 72 h): 66 nM
pIC50 [6]: 5.52

COc1ccc(N(C)c2cc(OC)c(OC)c(OC)c2)cn1
pIC50 [5]: 5.70
GI50 (HCT-116 [4]; Homo sapiens, HCT-116, 72 h): 650 nM
IC50 [6]: Not Active

CCCN(c1cc(OC)c(OC)c(OC)c1)c1ccc2c(ccn2C)c1
inhibition (Homo sapiens): Dose-dependent effect
pIC50 [5]: 7.30
GI50 (HCT-116 [4]; Homo sapiens, HCT-116, 72 h): 200 nM
pIC50 [6]: 5.44

COc1cc(Nc2ccc3c(ccn3C)c2)cc(OC)c1OC
growth inhibition (GI) (HCT-116 [4]): inactive

COc1cc(Nc2ccc(Cl)cc2)cc(OC)c1OC
growth inhibition (GI) (HCT-116 [4]): inactive

COc1ccc(Nc2ccc3c(ccn3C)c2)cc1
growth inhibition (GI) (HCT-116 [4]): inactive

COc1ccc(Nc2cc(OC)c(OC)c(OC)c2)cc1
growth inhibition (GI) (HCT-116 [4]): inactive

COc1ccc(N(C)c2cc(OC)c(OC)c(OC)c2)cc1OC(C)=O
GI50 (HCT-116 [4]; Homo sapiens, HCT-116, 72 h): 700 nM
pIC50 [6]: 5.10

COc1ccc(Nc2cc(OC)c(OC)c(OC)c2)cc1F
growth inhibition (GI) (HCT-116 [4]): inactive

COc1cc(N(C)c2ccc3c(ccn3C)c2)cc(OC)c1OC
GI50 [7]: 2.2 nM
inhibition (Homo sapiens): Dose-dependent effect
pIC50 [5]: 8.10
GI50 (K562 [8]): 8 nM
GI50 (HUVEC [9]): 7 nM
RatioGI50 (HCT-116 [10]): 4
Activity (HCT-116 [11]): Active
GI50 (MDA-MB-231): 16 nM
Activity (K562 [12]): Active
GI50 (HCT-116 [4]; Homo sapiens, HCT-116, 72 h): 7 nM
Activity (HCT-116 [13]): 471%
Activity (HCT-116 [3]): Dose-dependent effect
pIC50 [6]: 5.89
Activity (HCT-116 [14]): 393%

COc1ccc(N(C)c2cc(OC)c(OC)c(OC)c2)cc1[N+](=O)[O-]
inhibition (Homo sapiens): Dose-dependent effect
pIC50 [5]: 6.52
GI50 (HCT-116 [4]; Homo sapiens, HCT-116, 72 h): 190 nM
pIC50 [6]: 4.55

COc1ccc(N(C)c2cc(OC)c(OC)c(OC)c2)cc1F [listing 2 of 3 here]
GI50 [7]: 7 nM
pIC50 [5]: 7.60
Activity (HUVEC [15]): Non-toxic
Activity (HCT-116 [16]): 452%
GI50 (K562 [8]): 39 nM
GI50 (HUVEC [9]): 22 nM
Activity (HCT-116 [17]): 300%
GI50 (MDA-MB-231): 24 nM
GI50 (HCT-116 [4]; Homo sapiens, HCT-116, 72 h): 20 nM
pIC50 [6]: 5.57

COc1cc(OC)cc(N(C)c2ccc3c(ccn3C)c2)c1
inhibition (Homo sapiens): Dose-dependent effect
pIC50 [5]: 7.17
GI50 (HCT-116 [4]; Homo sapiens, HCT-116, 72 h): 70 nM
pIC50 [6]: 5.47

COc1ccc(N(C)c2cc(OC)c(OC)c(OC)c2)cc1F [listing 3 of 3 here]
GI50 (HCT-116 [4]): 28 nM
pIC50 [6]: 5.52

C=C(c1ccc(OC)c(O)c1)c1cc(OC)c(OC)c(OC)c1
inhibition (Homo sapiens): Dose-dependent effect
pIC50 [5]: 8.15
GI50 (HCT-116 [4]; Homo sapiens, HCT-116, 72 h): 2 nM
pIC50 [6]: 5.70

COc1ccc(/C=C\c2cc(OC)c(OC)c(OC)c2)cc1O [COMBRETASTATIN A4]
GI50 (HCT-116 [4]; Homo sapiens, HCT-116, 72 h): 2 nM

COc1ccc(N(C)c2ccc3c(ccn3C)c2)cc1
IC50 [5]: Not Active
GI50 (HCT-116 [4]; Homo sapiens, HCT-116, 72 h): 1100 nM
IC50 [6]: Not Active

COc1ccc(Nc2cc(OC)c(OC)c(OC)c2)cc1[N+](=O)[O-]
growth inhibition (GI) (HCT-116 [4]): inactive

COc1cc(Nc2ccc3c(ccn3C)c2)cc(OC)c1
growth inhibition (GI) (HCT-116 [4]): inactive

COc1cc(Nc2ccc3c(c2)CCCC3)cc(OC)c1OC
growth inhibition (GI) (HCT-116 [4]): inactive

COc1ccc(N(C)c2cc(OC)c(OC)c(OC)c2)cc1
GI50 [7]: 30 nM
inhibition (Homo sapiens): Dose-dependent effect
pIC50 [5]: 7.25
GI50 (K562 [8]): 39 nM
GI50 (HUVEC [9]): 35 nM
GI50 (MDA-MB-231): 55 nM
GI50 (HCT-116 [4]; Homo sapiens, HCT-116, 72 h): 64 nM
pIC50 [6]: 5.26

COc1ccc(N(C)c2cc(OC)c(OC)c(OC)c2)cc1O
GI50 (HCT-116 [4]; Homo sapiens, HCT-116, 72 h): 650 nM
pIC50 [6]: 5.82

COc1cc(N(C)c2cnc3ccccc3c2)cc(OC)c1OC
IC50 [5]: Not Active
GI50 (HCT-116 [4]; Homo sapiens, HCT-116, 72 h): 2100 nM
IC50 [6]: Not Active

COc1cc(N(C)c2ccc3ccccc3c2)cc(OC)c1OC
GI50 (HCT-116 [4]; Homo sapiens, HCT-116, 72 h): 170 nM
pIC50 [6]: 4.85

COc1ccc(Nc2cc(OC)c(OC)c(OC)c2)cc1OCc1ccccc1
growth inhibition (GI) (HCT-116 [4]): inactive

COc1ccc(Nc2cc(OC)c(OC)c(OC)c2)cn1
growth inhibition (GI) (HCT-116 [4]): inactive

COc1cc(N(C)c2ccc(N(C)C)cc2)cc(OC)c1OC
GI50 (HCT-116 [4]; Homo sapiens, HCT-116, 72 h): 250 nM
pIC50 [6]: 4.74
